# Laboratory results as given in ChEMBL document CHEMBL1153317, “Design, synthesis, and structure-activity relationship of novel CCR2 antagonists” (Bioorg Med Chem Lett, 2009).
# Tested on: not listed separately
# Experiment: Tmax in Sprague-Dawley rat at 3 mg/kg, po
# Format: ADME, organism-based
# Set-up: dose 3 mg/kg, route oral
# Settings: in vivo
row,Tmax [min],SMILES
1,15,CC(C)[C@]1(C(=O)NCc2cc(C(F)(F)F)cc(C(F)(F)F)c2)CC[C@@H](N[C@H]2CCOC[C@H]2C)C1

# Tested on: not listed separately
# Experiment: Tmax in Beagle dog at 2 mg/kg, po
# Format: ADME, organism-based, Canis lupus familiaris
# Set-up: dose 2 mg/kg, route oral
# Settings: in vivo
row,Tmax [min],SMILES
1,45,CC(C)[C@]1(C(=O)NCc2cc(C(F)(F)F)cc(C(F)(F)F)c2)CC[C@@H](N[C@H]2CCOC[C@H]2C)C1

# Tested on: not listed separately
# Experiment: Tmax in rhesus monkey at 2 mg/kg, po
# Format: ADME, organism-based, Macaca mulatta
# Set-up: dose 2 mg/kg, route oral
# Settings: in vivo
row,Tmax [min],SMILES
1,60,CC(C)[C@]1(C(=O)NCc2cc(C(F)(F)F)cc(C(F)(F)F)c2)CC[C@@H](N[C@H]2CCOC[C@H]2C)C1

# Tested on: not listed separately
# Experiment: AUC in rhesus monkey at 2 mg/kg, po
# Format: ADME, organism-based, Macaca mulatta
# Set-up: dose 2 mg/kg, route oral
# Settings: plasma
row,AUC [µM·h],SMILES
1,0.01,CC(C)[C@]1(C(=O)NCc2cc(C(F)(F)F)cc(C(F)(F)F)c2)CC[C@@H](N[C@H]2CCOC[C@H]2C)C1

# Tested on: not listed separately
# Experiment: AUC in Sprague-Dawley rat at 3 mg/kg, po
# Format: ADME, organism-based
# Set-up: dose 3 mg/kg, route oral
# Settings: plasma
row,AUC [µM·h],SMILES
1,0.76,CC(C)[C@]1(C(=O)NCc2cc(C(F)(F)F)cc(C(F)(F)F)c2)CC[C@@H](N[C@H]2CCOC[C@H]2C)C1

# Tested on: not listed separately
# Experiment: Oral bioavailability in Sprague-Dawley rat at 3 mg/kg
# Format: ADME, organism-based
# Settings: in vivo
row,bioavailability [%],SMILES
1,42,CC(C)[C@]1(C(=O)NCc2cc(C(F)(F)F)cc(C(F)(F)F)c2)CC[C@@H](N[C@H]2CCOC[C@H]2C)C1

# Target: T1, C-C chemokine receptor type 2 (Homo sapiens, UniProt P41597)
# Experiment: Displacement of [125I]hMCP1 from human CCR2 receptor expressed in CHO cells
# Format: cell-based
# Settings: not given
# How it was run: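 CHO cells expressing human CCR2b (5 × 10⁴) incubated 60 min at room temperature with ¹²⁵I-hMCP-1 (20–50 pM) plus varied competitor concentrations in 50 mM Hepes, 5 mM MgCl₂, 1 mM CaCl₂, pH 7.4. Stopped by filtration on polyethyleneimine-presoaked GF/B filters, washed with 25 mM Hepes pH 7.5/500 mM NaCl. IC50 is the average of triplicate measurements.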
# Target sequence in this assay (P41597 whole entry): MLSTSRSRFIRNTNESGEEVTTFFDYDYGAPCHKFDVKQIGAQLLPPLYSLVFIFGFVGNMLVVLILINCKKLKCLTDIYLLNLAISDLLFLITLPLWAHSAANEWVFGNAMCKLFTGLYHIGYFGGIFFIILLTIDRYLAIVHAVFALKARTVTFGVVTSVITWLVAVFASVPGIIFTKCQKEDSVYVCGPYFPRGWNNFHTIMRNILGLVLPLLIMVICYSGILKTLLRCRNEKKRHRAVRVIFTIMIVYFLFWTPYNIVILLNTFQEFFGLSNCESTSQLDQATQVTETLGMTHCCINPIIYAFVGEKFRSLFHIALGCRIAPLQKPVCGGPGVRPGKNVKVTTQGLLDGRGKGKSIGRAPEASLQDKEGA
row,IC50 [nM],SMILES
1,5.6,CCC1COCCC1N[C@@H]1CC[C@@](C(=O)NCc2cc(C(F)(F)F)cc(C(F)(F)F)c2)(C(C)C)C1 (stereo in doubt; 61)
2,85,CC(C)[C@]1(C(=O)NCc2cc(C(F)(F)F)cc(C(F)(F)F)c2)CC[C@@H](NC2CCOC2)C1 (some centres undefined)
3,259,CC(C)[C@]1(C(=O)NCc2cc(C(F)(F)F)cc(C(F)(F)F)c2)CC[C@@H](NC2CCOCC2F)C1 (stereo in doubt; 63)
4,4,CC1COCCC1N[C@@H]1CC[C@@](C(=O)NCc2cc(C(F)(F)F)cc(C(F)(F)F)c2)(C(C)C)C1 (stereo in doubt; 58)
5,6,CC(C)[C@]1(C(=O)NCc2cc(C(F)(F)F)cc(C(F)(F)F)c2)CC[C@@H](NC2CCOCC2F)C1 (stereo in doubt; 50)
6,1.5,CC1COCCC1N[C@@H]1CC[C@@](C(=O)NCc2cc(C(F)(F)F)cc(C(F)(F)F)c2)(C(C)C)C1 (stereo in doubt; 45)
7,30,CC(C)[C@]1(C(=O)NCc2cc(C(F)(F)F)cc(C(F)(F)F)c2)CC[C@@H](NC2CCCOCC2)C1 (some centres undefined)
8,3,CCC1COCCC1N[C@@H]1CC[C@@](C(=O)NCc2cc(C(F)(F)F)cc(C(F)(F)F)c2)(C(C)C)C1 (stereo in doubt; 46)
9,56,CC(C)[C@]1(C(=O)NCc2cc(C(F)(F)F)cc(C(F)(F)F)c2)CC[C@@H](NC2CCCOC2)C1 (some centres undefined)
10,42,CC1COCCC1N[C@@H]1CC[C@@](C(=O)NCc2cc(C(F)(F)F)cc(C(F)(F)F)c2)(C(C)C)C1 (stereo in doubt; 57)
11,14.3,CC(C)[C@]1(C(=O)NCc2cc(C(F)(F)F)cc(C(F)(F)F)c2)CC[C@@H](NC2CCOCC2F)C1 (stereo in doubt; 64)
12,4.6,CC(C)[C@]1(C(=O)NCc2cc(C(F)(F)F)cc(C(F)(F)F)c2)CC[C@@H](NC2CCOCC2)C1
13,5.5,CC(C)[C@]1(C(=O)NCc2cc(C(F)(F)F)cc(C(F)(F)F)c2)CC[C@@H](NC2CCOCC2C(F)(F)F)C1 (some centres undefined)
14,51,CC(C)[C@]1(C(=O)NCc2cc(C(F)(F)F)cc(C(F)(F)F)c2)CC[C@@H](NC2CCOCC2O)C1 (some centres undefined)
15,1.2,CC1COCCC1N[C@@H]1CC[C@@](C(=O)NCc2cc(C(F)(F)F)cc(C(F)(F)F)c2)(C(C)C)C1 (stereo in doubt; 59)
16,193,CC(C)[C@]1(C(=O)NCc2cc(C(F)(F)F)cc(C(F)(F)F)c2)CC[C@@H](NC2CCC2)C1
17,141,CCC1COCCC1N[C@@H]1CC[C@@](C(=O)NCc2cc(C(F)(F)F)cc(C(F)(F)F)c2)(C(C)C)C1 (stereo in doubt; 60)
18,3,CCC1COCCC1N[C@@H]1CC[C@@](C(=O)NCc2cc(C(F)(F)F)cc(C(F)(F)F)c2)(C(C)C)C1 (stereo in doubt; 62)
19,123,CC(C)[C@]1(C(=O)NCc2cc(C(F)(F)F)cc(C(F)(F)F)c2)CC[C@@H](NC2CCOCC2C2CC2)C1 (some centres undefined)
20,7.8,CCCC1COCCC1N[C@@H]1CC[C@@](C(=O)NCc2cc(C(F)(F)F)cc(C(F)(F)F)c2)(C(C)C)C1 (some centres undefined)

# More lines, now with the values behind:
row,SMILES,IC50 [nM]
1,CC(C)[C@]1(C(=O)NCc2cc(C(F)(F)F)cc(C(F)(F)F)c2)CC[C@@H](NC2Cc3ccccc3C2)C1,187
2,CC(C)[C@]1(C(=O)NCc2cc(C(F)(F)F)cc(C(F)(F)F)c2)CC[C@@H](NC2CCSC2)C1 (some centres undefined),36
3,CC(C)[C@]1(C(=O)NCc2cc(C(F)(F)F)cc(C(F)(F)F)c2)CC[C@@H](NC2CCc3ccccc32)C1 (some centres undefined),77
4,CC(C)[C@]1(C(=O)NCc2cc(C(F)(F)F)cc(C(F)(F)F)c2)CC[C@@H](NC2CCOCC2(C)C)C1 (some centres undefined),230
5,Cc1ccc(-c2ccc3c(c2)C=C(C(=O)Nc2ccc(C[N+](C)(C)C4CCOCC4)cc2)CCC3)cc1,28
6,CC(C)[C@]1(C(=O)NCc2cc(C(F)(F)F)cc(C(F)(F)F)c2)CC[C@@H](NC2CCCCCC2)C1,175
7,CC(C)[C@]1(C(=O)NCc2cc(C(F)(F)F)cc(C(F)(F)F)c2)CC[C@@H](NC2CCOc3ccccc32)C1 (some centres undefined),419
8,CC1CC(N[C@@H]2CC[C@@](C(=O)NCc3cc(C(F)(F)F)cc(C(F)(F)F)c3)(C(C)C)C2)CCO1 (some centres undefined),28
9,CC(C)[C@]1(C(=O)NCc2cc(C(F)(F)F)cc(C(F)(F)F)c2)CC[C@@H](NC2CCS(=O)(=O)CC2)C1,631
10,CC1COCC(C)C1N[C@@H]1CC[C@@](C(=O)NCc2cc(C(F)(F)F)cc(C(F)(F)F)c2)(C(C)C)C1 (some centres undefined),7
11,CC(C)[C@]1(C(=O)NCc2cc(C(F)(F)F)cc(C(F)(F)F)c2)CC[C@@H](NC2CCc3ccccc3C2)C1 (some centres undefined),239
12,CC(C)[C@]1(C(=O)NCc2cc(C(F)(F)F)cc(C(F)(F)F)c2)CC[C@@H](NC2CCSCC2)C1,22
13,CC(C)[C@]1(C(=O)NCc2cc(C(F)(F)F)cc(C(F)(F)F)c2)CC[C@@H](NC2CCCCC2)C1,64
14,CC(C)[C@]1(C(=O)NCc2cc(C(F)(F)F)cc(C(F)(F)F)c2)CC[C@@H](NC2CCCC2)C1,156
15,CC(C)[C@]1(C(=O)NCc2cc(C(F)(F)F)cc(C(F)(F)F)c2)CC[C@@H](NC2CCOCC2(O)C(F)(F)F)C1 (some centres undefined),765
16,CC(C)[C@]1(C(=O)NCc2cc(C(F)(F)F)cc(C(F)(F)F)c2)CC[C@@H](NCC2CCOCC2)C1,362

# Tested on: not listed separately
# Experiment: AUC in Beagle dog at 2 mg/kg, po
# Format: ADME, organism-based, Canis lupus familiaris
# Set-up: dose 2 mg/kg, route oral
# Settings: plasma
row,AUC [µM·h],SMILES
1,0.62,CC(C)[C@]1(C(=O)NCc2cc(C(F)(F)F)cc(C(F)(F)F)c2)CC[C@@H](N[C@H]2CCOC[C@H]2C)C1

# Tested on: not listed separately
# Experiment: Cmax in rhesus monkey at 2 mg/kg, po
# Format: ADME, organism-based, Macaca mulatta
# Set-up: dose 2 mg/kg, route oral
# Settings: in vivo
row,Cmax [nM],SMILES
1,4,CC(C)[C@]1(C(=O)NCc2cc(C(F)(F)F)cc(C(F)(F)F)c2)CC[C@@H](N[C@H]2CCOC[C@H]2C)C1

# Target: T1, C-C chemokine receptor type 2
# Experiment: Displacement of [125I]hMCP1 from human CCR2 receptor expressed in CHO cells at 1 uM
# Format: cell-based
# Settings: not given
# Target sequence in this assay (P41597 whole entry, looked up): as the sequence (P41597 whole entry) above
row,Activity [%],SMILES
1,21,CC(C)[C@]1(C(=O)NCc2cc(C(F)(F)F)cc(C(F)(F)F)c2)CC[C@@H](NC2CCNCC2)C1

# Tested on: not listed separately
# Experiment: Cmax in Beagle dog at 2 mg/kg, po
# Format: ADME, organism-based, Canis lupus familiaris
# Set-up: dose 2 mg/kg, route oral
# Settings: in vivo
row,Cmax [nM],SMILES
1,422,CC(C)[C@]1(C(=O)NCc2cc(C(F)(F)F)cc(C(F)(F)F)c2)CC[C@@H](N[C@H]2CCOC[C@H]2C)C1

# Tested on: not listed separately
# Experiment: Oral bioavailability in rhesus monkey at 2 mg/kg
# Format: ADME, organism-based, Macaca mulatta
# Settings: in vivo
row,bioavailability [%],SMILES
1,2,CC(C)[C@]1(C(=O)NCc2cc(C(F)(F)F)cc(C(F)(F)F)c2)CC[C@@H](N[C@H]2CCOC[C@H]2C)C1

# Tested on: not listed separately
# Experiment: Cmax in Sprague-Dawley rat at 3 mg/kg, po
# Format: ADME, organism-based
# Set-up: dose 3 mg/kg, route oral
# Settings: in vivo
row,Cmax [nM],SMILES
1,735,CC(C)[C@]1(C(=O)NCc2cc(C(F)(F)F)cc(C(F)(F)F)c2)CC[C@@H](N[C@H]2CCOC[C@H]2C)C1

# Tested on: not listed separately
# Experiment: Oral bioavailability in Beagle dog at 2 mg/kg
# Format: ADME, organism-based, Canis lupus familiaris
# Settings: in vivo
row,bioavailability [%],SMILES
1,28,CC(C)[C@]1(C(=O)NCc2cc(C(F)(F)F)cc(C(F)(F)F)c2)CC[C@@H](N[C@H]2CCOC[C@H]2C)C1
